Screening data as filed in PubChem.
Sampled rows, rich in hits. Any-hit rate of the full collection: about 2.2%.
PglD DTNB – PglD (C. jejuni) enzyme inhibition. purified PglD enzyme, DTNB colorimetric CoA detection. inhibition, % at 12.5 µM. actives 0.098% (n = 360,000). AID 602405; in the data active = inhibition above about 16%, passing the limit was not always enough; inconclusive = no clear call, values can overlap the other calls
SUMO Mot1 rescue – SUMOylation pathway inhibition by Mot1-301 growth rescue; S. cerevisiae Mot1-301 growth rescue, ATP luminescence, 38.5C; percent above DMSO median, 100 means doubled; growth rescue, % at 18.8 µM; actives 1% (n = 320,000);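 active = every valid replicate shows activation above 250% relative to neutral control wells; inactive = the rest, any valid replicate at or below 250%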;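 note: OY570 slx delta 5 strain wells were the positive control but not used for scaling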
Cneo AK release – causes C. neoformans cell lysis | adenylate kinase release luminescence, 4 h; normalised: neutral wells 0, clomiphene wells 100 | lysis activity, % at 15 µM | actives 0.2% (n = 360,000);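 active = mean lysis activity across replicates of at least 80%, whatever share of replicates individually reach that level; inactive = mean lysis activity below 80%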
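Schedule: static 4 h at 37 °C with compound, 1 h detection; system: C. neoformans cells; benchmarks: Clomiphene as positive control; buffer or medium: fresh YPD medium; measure: luminescence rise reflecting yeast cell lysis; measured by: luminescent adenylate kinase detection reagent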
rRNA inh HTS – inhibits bacterial ribosomal RNA function over humanized ribosomes; E. coli WT GFP vs humanized-ribosome RFP mutants, fluorescence, 24 h; hits give low values; DMSO median 0, no signal -100; GFP signal change (wild-type ribosome), % (no concentration beside the values); actives 1.6% (n = 350,000); AID 720706;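 active = significant combined selectivity score with lowered wild-type GFP, culture density cut under 30%, mutant RFP and density less affected; inactive = any of these conditions unmet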
CR mimetic SO – lowers age-related superoxide in aged yeast cells. S. cerevisiae aged cells, superoxide DHE fluorescence; hits give low values. superoxide response (% of plate mean), % at 10 µM. actives 0.18% (n = 330,000);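 active = superoxide response under a set limit, about three screen SD below normal, cut at about 65% in these data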;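 note: yeast aged for seven days with compound at 30 °C before DHE staining; 100% = average MFI of all compound-treated wells on the plate with controls excluded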
AID977621 – growth inhibition of wild-type GFP E. coli, dose response, H69 mutant RFP, cherry-pick; shares compounds with rRNA inh HTS; E. coli wild-type GFP strain growth, fluorescence, 24 h; activity change, negative = inhibition at 50 µM; 1,900 tested, under 10 active; AID 977621;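 active = Wild-type ribosome reporter drop at least double the humanized mutant ribosome reporter drop, growth loss under a set limit; inconclusive = no clear call, values can overlap the other calls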;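 note: wild-type GFP and H69 mutant RFP strains grown together 50/50 in each well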
AID977628 – E. coli growth inhibition, wild-type GFP versus h24 humanized RFP strain, dose response, h24 mutant RFP vs wild-type GFP, cherry-pick; E. coli WT GFP strain growth, fluorescence, 24 h; activity change, negative = inhibition at 50 µM; 1,900 tested, under 10 active; shares compounds with rRNA inh HTS;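 active = compound lowering the normal-ribosome reporter at least twice as much as the humanized-ribosome reporter, growth loss under a set limit; inconclusive = no clear call, values can overlap the other calls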;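 note: wild-type GFP and h24 humanized RFP strains co-cultured 1 to 1 per well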
* = called active by the depositor; ? = inconclusive; · = no result given.

SMILES	PglD DTNB	SUMO Mot1 rescue	Cneo AK release	rRNA inh HTS	CR mimetic SO	AID977621	AID977628
C[C@@H]1CCCCO[C@@H](CN(C)Cc2ccccc2)[C@@H](C)CN([C@H](C)CO)C(=O)c2cc(NC(=O)C3CCCCC3)ccc2O1	-1	·	1	8	·	·	·
CCC(CO)Oc1cc(NC(=O)c2ccccc2F)c2ncn(C(C)C)c2c1 (stereo not given)	5	-1	0	-20*	122	·	?
CC(=O)N1CCN(c2ccc(NCc3ccc(F)cc3)cc2)CC1	-5	-10	-1	-1	90	·	·
C[C@@H]1CN([C@@H](C)CO)C(=O)c2cc(/C=C/c3ccccc3)cnc2O[C@@H]1CN(C)Cc1cncnc1	·	·	·	-1	·	·	·
Brc1ccccc1Cn1c(-c2cncs2)nc2ccccc21	-3	32	4	-9.4*	99	-1.9	-11
S=C(NCc1ccco1)Nc1ccc(Cl)cc1Cl	·	-3	·	-15	93	·	·
O=C1c2ccccc2C(c2nnnn2C2CCCCC2)N1CCc1ccc(O)cc1 (stereo not given)	·	·	·	-18*	·	7.9	-5.5
CCOC(=O)N(C)C[C@@H]1OCc2ccccc2-c2ccccc2C(=O)N([C@H](C)CO)C[C@H]1C	3	·	-2	-2	·	·	·
c1ccc(CSc2n[nH]c(-c3ccco3)n2)cc1	·	-5	-3	·	93	·	·
Cc1cc2nc(-c3ccc4c(c3)CCC4)ccn2n1	·	·	·	-31*	109	·	?
CCOC(=O)c1cc(-c2ccc(OC)cc2)n[nH]1	·	-9	·	-25*	99	-24	-13
O=[N+]([O-])c1ccccc1Oc1ccc(Cl)c2cccnc12	·	-27	·	-29*	104	-14	·
Cc1nonc1C1CCCN1C(=O)c1cc(COc2ccc(F)cc2F)on1 (stereo not given)	·	-7	·	-27*	106	?	·
O=S1(=O)N[C@H](Cc2ccccc2)COc2cccc(N3CCC[C@H]3CO)c21	·	·	·	-22*	·	-9.2	·
C=CCn1c(C)cc(C(=O)CSc2nnc(C3CC3)n2C2CC2)c1C	-2	-1	-4	-20*	102	-20	·
O=C(O)CSc1nnc(-c2ccc(Cl)cc2Cl)n1-c1ccc(Br)cc1	-3	0	7	-30*	101	-16	·
C[C@@H]1CN([C@H](C)CO)C(=O)c2cccc(NC(=O)C3CCCCC3)c2O[C@H]1CN(C)S(=O)(=O)c1ccc(Cl)cc1	4	·	-2	-10	·	·	·
CNC[C@@H]1Oc2c(NC(=O)C3CCCCC3)cccc2C(=O)N([C@H](C)CO)C[C@@H]1C	-2	·	2	4	·	·	·
Cc1cccc(NC(=O)c2sc3nc(-c4ccccc4)cn3c2C)n1	-1	11	1	-18*	92	-12	·
Cc1cc(C(=O)Nc2ccc3c(c2)C(=O)N(C)[C@H]2CC[C@H](CC(=O)N[C@@H](C)c4ccccc4)O[C@H]2CO3)no1	4	·	7	4	·	·	·
CCOc1ccc2oc(C(=O)NC3CCN(Cc4ccccc4)CC3)c(C)c2c1	3	16	3	-23*	95	-23	·
COc1ccc(/C=C(\C#N)C(=O)NCc2ccccc2)cc1O	5	0	-1	-8	94	·	·
Cc1noc(C)c1S(=O)(=O)Nc1ccc2c(c1)C(=O)N([C@H](C)CO)C[C@@H](C)[C@@H](CN(C)Cc1ccc(Oc3ccccc3)cc1)O2	0	·	1	-13	·	·	·
CN(C)CC(=O)N[C@H]1CC[C@H](CCn2cc(C3CC3)nn2)O[C@H]1CO	2	·	0	0	·	·	·
CCOc1ccccc1NC(=O)c1cc(SC)ccc1Cl	9	3	-1	-30*	91	-13	-7.5
SMILES	PglD DTNB	SUMO Mot1 rescue	Cneo AK release	rRNA inh HTS	CR mimetic SO	AID977621	AID977628
CCOc1ccc(S(=O)(=O)N(C)c2ccc(OCC(=O)NCc3cccnc3)cc2)cc1	·	-7	·	-20*	100	3.3	-9.2
COc1cccc(-c2ccc(NC(=O)C3CCCN(Cc4cnn(C(C)C)c4)C3)cc2)c1 (stereo not given)	-4	4	-1	-24*	102	·	-0.47
CCC(=O)N1CCc2cc(S(=O)(=O)N(C)c3ccc(OC)cc3OC)ccc21	4	9	1	1	114	·	·
CSc1nc2ccc(NS(=O)(=O)c3ccc([N+](=O)[O-])cc3)cc2s1	-2	6	1	-22*	89	-14	-7.9
O=C(O)c1cc(-c2ccc(-c3ccc(F)cc3)o2)nc2ccccc12	-1	-21	-2	-38*	202	-13	·
Cc1ccc(-n2nnnc2SCC(=O)NC2CCCc3ccccc32)c(C)c1 (stereo not given)	·	·	·	·	97	·	·
CO[C@@H]1CN(C)C(=O)c2ccc(NC(=O)C3CC3)cc2OC[C@@H](C)N(Cc2nccs2)C[C@H]1C	1	·	0	-2	·	·	·
N#Cc1ccc(-c2ccc3c(c2)[C@H]2[C@H](CCN2C(=O)c2ccc(F)cc2)[C@H](CO)N3)cc1	-2	·	-19	-8	·	·	·
Cc1onc(-c2ccccc2Cl)c1C(=O)Nc1ccc(Cl)cn1	·	-7	·	-22*	108	-10	-6.3
O=S(=O)(Cc1ccccc1)N1CCCCN2[C@@H](CO)[C@H](c3ccc(C#Cc4ccccc4)cc3)[C@@H]2C1	-2	·	55	-47*	·	·	?
Cc1ccc(NC(=O)c2c(C)noc2-c2snnc2C)cc1	·	6	·	-22*	102	·	?
Cc1noc(C)c1NC(=O)N(C)C[C@@H]1OCCCC[C@@H](C)Oc2ccc(NC(=O)Nc3ccccc3)cc2C(=O)N([C@H](C)CO)C[C@@H]1C	3	·	5	10	·	·	·
COc1ccc([C@H]2C[C@H](O)C[C@@H](CCn3cc(-c4ccccc4)nn3)O2)cc1	·	·	·	-22*	·	·	-7
Cc1cccc(OCc2nc(C#N)c(N3CCCC3)o2)c1	·	2	·	-25*	94	-1.6	3.7
CCCCc1n(CC(=O)c2ccc(Cl)cc2)c2ccccc2[n+]1C	2	·	2	-19*	97	·	-1.4
CCc1nnc(NS(=O)(=O)c2ccc(NC(=O)c3cccc4ccccc34)cc2)s1	3	41	-9	-19*	119	1.4	?
COc1cc(C#N)ccc1OCC(=O)Nc1cccc(S(=O)(=O)N2CCCC2)c1	·	-4	·	-26*	98	·	-13
Cc1ccc(S(=O)(=O)N2CCCCC2)cc1NC(=O)COC(=O)C1CC2C=CC1C2 (stereo not given)	-6	18	2	·	111	·	·
COCC(=O)N1C[C@H]2[C@@H](c3ccccc31)[C@@H](CO)N2C(=O)c1ccncc1	-3	·	-3	2	·	·	·
CCCn1c(C(C)Nc2nc(-c3ccc(C)cc3)cs2)nc2ccccc21 (stereo not given)	-1	-8	4	-16*	96	-14	-1.6
